# Measurements gathered from unrelated publications.
# Lines come from different studies, so protocols differ.
Compound,target or system,test,test system,setting,quantity,value
Cc1ccc(N=Nc2c(N)nn3c(-c4ccc(C)cc4)cc(-c4ccc(OCc5ccccc5)cc4)nc23)cc1,Enterobacter cloacae,microbial killing,ATCC23355,,MBC,62.5 µg/mL
COc1ccc(NC(=O)Nc2ccc(-c3cn(Cc4cccc(Cl)c4)nn3)cc2)cc1,NCI-H1299,"cell growth or viability, CCK-8",,"50 µM, 72 h",viability,93.7%
Cc1ccc2[nH]nc(-c3nnc(Nc4ccc(Cl)cc4)s3)c2c1,Serratia marcescens,microbial growth,ATCC8100,,MIC,65.8 µg/mL
COc1ccc(NC(=O)Nc2ccc(-c3cn(Cc4ccc(C)cc4)nn3)cc2)cc1,NCI-H1299,"cell growth or viability, CCK-8",,"50 µM, 72 h",viability,104%
Cc1ccc(-c2cc(-c3ccc(OCc4ccccc4)cc3)nc3c(N=Nc4ccc(F)cc4)c(N)nn23)cc1,Enterobacter cloacae,microbial killing,ATCC23355,,MBC,125 µg/mL
O=C(NCc1cn(Cc2ccc(Br)cc2)nn1)Nc1ccccc1Br,NCI-H1299,"cell growth or viability, CCK-8",,"50 µM, 72 h",viability,89.2%
COc1ccc(NC(=O)Nc2cccc(-c3cn(Cc4ccc(Br)cc4)nn3)c2)cc1,NCI-H1299,"cell growth or viability, CCK-8",,"50 µM, 72 h",viability,151%
O=C(Nc1ccc(Cl)cc1)Nc1ccc(-c2cn(Cc3ccc(Br)cc3)nn2)cc1,NCI-H1299,"cell growth or viability, CCK-8",,"50 µM, 72 h",viability,89.9%
Cc1ccc2[nH]nc(-c3nnc(Nc4ccc(O)cc4)s3)c2c1,Serratia marcescens,microbial growth,ATCC8100,,MIC,62.8 µg/mL
O=C(Nc1ccc(Cl)cc1)Nc1cccc(-c2cn(Cc3ccc(Cl)cc3)nn2)c1,NCI-H1299,"cell growth or viability, CCK-8",,"50 µM, 72 h",viability,76.3%
COc1ccc(N=Nc2c(N)nn3c(-c4ccc(C)cc4)cc(-c4ccc(OCc5ccccc5)cc4)nc23)cc1,Enterobacter cloacae,microbial killing,ATCC23355,,MBC,125 µg/mL
Cc1n[nH]c2ccc3nc(-c4ccc(C(=O)NCCN(C)C)cc4)c4c(c3c12)CCCC4,22Rv1,cell growth or viability,,72 h,GI50,1.78 µM
COc1ccc(NC(=O)Nc2ccc(-c3cn(Cc4ccc(Br)cc4)nn3)cc2)cc1,NCI-H1299,"cell growth or viability, CCK-8",,"50 µM, 72 h",viability,106%
O=C(NCc1cn(Cc2ccc(Br)cc2)nn1)Nc1ccc(Cl)cc1,NCI-H1299,"cell growth or viability, CCK-8",,"50 µM, 72 h",viability,91.5%
Cc1ccc(N=Nc2c(N)nn3c(-c4ccco4)cc(-c4ccc(OCc5ccccc5)cc4)nc23)cc1,Enterobacter cloacae,microbial killing,ATCC23355,,MBC,125 µg/mL
Cc1ccc2[nH]nc(-c3nnc(Nc4ccc(Br)cc4)s3)c2c1,Serratia marcescens,microbial growth,ATCC8100,,MIC,257 µg/mL
COc1ccc(NC(=O)Nc2ccc(-c3cn(Cc4ccc(Cl)cc4)nn3)cc2)cc1,NCI-H1299,"cell growth or viability, CCK-8",,"50 µM, 72 h",viability,97.9%
COc1ccc(N=Nc2c(N)nn3c(-c4ccco4)cc(-c4ccc(OCc5ccccc5)cc4)nc23)cc1,Enterobacter cloacae,microbial killing,ATCC23355,,MBC,62.5 µg/mL
CC(C)(C)c1cc(NC(=O)Nc2ccc(-c3cn4c(n3)sc3cc(OCCN5CCOCC5)ccc34)cc2)no1,22Rv1,cell growth or viability,,72 h,GI50,> 10 µM
